Measured values as given in ChEMBL document CHEMBL2390856, “Carbon-11 N-methyl alkylation of L-368,899 and in vivo PET imaging investigations for neural oxytocin receptors” (Bioorg Med Chem Lett, 2013).
pIC50, pKi: −log10 of the molar value. Each block holds one compound with its values, some of them ahead of it.

Assays:
[1] = target: Vasopressin V2 receptor (Rattus norvegicus, UniProt Q00788); test: Inhibition of rat kidney V2 receptor
[2] = target: Vasopressin V1a receptor (Rattus norvegicus, UniProt P30560); test: Inhibition of rat liver V1a receptor
Vasopressin V1a receptor (Rattus norvegicus, UniProt P30560), sequence (P30560 whole entry): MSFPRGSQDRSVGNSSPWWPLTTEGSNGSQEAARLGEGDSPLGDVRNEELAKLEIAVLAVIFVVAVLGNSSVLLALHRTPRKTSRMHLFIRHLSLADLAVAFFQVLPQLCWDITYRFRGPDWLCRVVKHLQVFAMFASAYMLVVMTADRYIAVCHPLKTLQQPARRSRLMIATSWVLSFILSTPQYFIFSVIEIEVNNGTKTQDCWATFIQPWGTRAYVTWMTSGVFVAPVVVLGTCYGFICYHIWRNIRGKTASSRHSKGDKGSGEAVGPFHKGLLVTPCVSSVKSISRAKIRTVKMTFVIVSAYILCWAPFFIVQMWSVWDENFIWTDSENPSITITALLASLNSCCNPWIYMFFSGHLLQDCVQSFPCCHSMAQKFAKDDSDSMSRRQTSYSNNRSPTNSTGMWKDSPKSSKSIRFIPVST

[3] = target: T1, Oxytocin receptor (Rattus norvegicus, UniProt P70536); test: Inhibition of rat uterus OT receptor
T1 sequence (P70536 whole entry): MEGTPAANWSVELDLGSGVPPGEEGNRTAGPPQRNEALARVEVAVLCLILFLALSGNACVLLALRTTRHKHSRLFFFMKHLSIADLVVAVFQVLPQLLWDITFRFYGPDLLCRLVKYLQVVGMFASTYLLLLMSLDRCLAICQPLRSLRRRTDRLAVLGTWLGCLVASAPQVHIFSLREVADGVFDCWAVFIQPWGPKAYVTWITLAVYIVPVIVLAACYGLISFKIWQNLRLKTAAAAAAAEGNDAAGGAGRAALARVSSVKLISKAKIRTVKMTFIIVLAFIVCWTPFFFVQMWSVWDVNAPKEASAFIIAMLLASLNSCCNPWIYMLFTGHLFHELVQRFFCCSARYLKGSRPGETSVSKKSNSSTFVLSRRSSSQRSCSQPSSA

[4] = Oral bioavailability in dog; type: ADME, organism-based, Canis lupus familiaris; conditions: in vivo
[5] = Oral bioavailability in rat; type: ADME, organism-based; conditions: in vivo
[6] = target: Vasopressin V2 receptor (Homo sapiens, UniProt P30518); test: Binding affinity to human V2 receptor
Vasopressin V2 receptor (Homo sapiens, UniProt P30518), sequence (P30518 whole entry): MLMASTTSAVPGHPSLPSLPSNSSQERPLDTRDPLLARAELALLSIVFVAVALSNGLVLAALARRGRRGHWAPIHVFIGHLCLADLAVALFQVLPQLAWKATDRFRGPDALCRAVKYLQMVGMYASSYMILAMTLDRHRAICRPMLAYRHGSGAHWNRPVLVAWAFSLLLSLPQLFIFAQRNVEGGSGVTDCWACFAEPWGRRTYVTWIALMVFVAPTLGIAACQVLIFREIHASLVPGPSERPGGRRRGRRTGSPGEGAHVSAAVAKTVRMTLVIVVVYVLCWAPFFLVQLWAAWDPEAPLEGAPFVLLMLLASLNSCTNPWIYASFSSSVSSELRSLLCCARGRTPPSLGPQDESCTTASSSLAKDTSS
In short: (§1)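 Ki values in nM from human receptor binding assays run by the NIMH Psychoactive Drug Screening Program.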

[7] = target: T2, Vasopressin V1b receptor (Homo sapiens, UniProt P47901); test: Binding affinity to V1B receptor (unknown origin); in short: as §1
T2 sequence (P47901 whole entry): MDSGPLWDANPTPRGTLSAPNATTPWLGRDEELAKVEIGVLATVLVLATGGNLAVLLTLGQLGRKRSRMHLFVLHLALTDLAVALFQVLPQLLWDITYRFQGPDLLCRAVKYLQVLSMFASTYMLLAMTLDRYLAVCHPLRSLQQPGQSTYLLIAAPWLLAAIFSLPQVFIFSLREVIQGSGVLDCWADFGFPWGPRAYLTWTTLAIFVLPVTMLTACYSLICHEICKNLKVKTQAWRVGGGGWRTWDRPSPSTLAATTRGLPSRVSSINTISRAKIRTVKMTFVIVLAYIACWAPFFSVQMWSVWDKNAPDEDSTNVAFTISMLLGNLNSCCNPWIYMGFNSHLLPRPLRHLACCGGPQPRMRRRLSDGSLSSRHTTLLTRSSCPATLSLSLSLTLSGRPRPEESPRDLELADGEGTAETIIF

[8] = target: T3, Oxytocin receptor (Homo sapiens, UniProt P30559); test: Binding affinity to human OT receptor; in short: as §1
T3 sequence (P30559 whole entry): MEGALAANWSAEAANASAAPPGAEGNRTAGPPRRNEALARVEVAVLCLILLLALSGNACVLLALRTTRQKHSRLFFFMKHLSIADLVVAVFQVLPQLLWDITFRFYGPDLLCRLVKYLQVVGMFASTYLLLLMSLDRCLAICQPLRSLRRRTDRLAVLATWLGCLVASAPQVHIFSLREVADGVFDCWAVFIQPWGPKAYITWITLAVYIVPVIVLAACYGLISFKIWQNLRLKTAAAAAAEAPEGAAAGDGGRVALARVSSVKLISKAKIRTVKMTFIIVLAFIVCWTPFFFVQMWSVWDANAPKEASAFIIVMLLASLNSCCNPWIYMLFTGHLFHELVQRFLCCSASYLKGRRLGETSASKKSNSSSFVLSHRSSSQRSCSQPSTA

[9] = target: Vasopressin V1a receptor (Homo sapiens, UniProt P37288); test: Binding affinity to human liver V1A receptor
Vasopressin V1a receptor (Homo sapiens, UniProt P37288), sequence (P37288 whole entry): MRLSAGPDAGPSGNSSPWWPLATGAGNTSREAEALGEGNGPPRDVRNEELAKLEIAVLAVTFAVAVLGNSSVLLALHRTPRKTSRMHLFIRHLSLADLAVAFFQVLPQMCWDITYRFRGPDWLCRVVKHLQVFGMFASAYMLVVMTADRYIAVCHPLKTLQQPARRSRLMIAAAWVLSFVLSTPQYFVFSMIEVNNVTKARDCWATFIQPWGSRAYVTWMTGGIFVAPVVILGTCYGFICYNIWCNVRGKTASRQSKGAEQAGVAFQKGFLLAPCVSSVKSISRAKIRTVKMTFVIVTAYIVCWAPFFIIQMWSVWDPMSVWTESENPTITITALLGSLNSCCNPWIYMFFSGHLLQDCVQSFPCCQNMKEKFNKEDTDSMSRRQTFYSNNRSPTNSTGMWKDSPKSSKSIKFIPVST

[10] = Drug uptake in cynomolgus monkey choroid plexus at 8.3 mCi, iv after 2 hrs by PET imaging analysis; type: ADME, organism-based, Macaca fascicularis; conditions: in vivo
In short: (§2)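 One male cynomolgus monkey (8.91 kg) given an 8.3 mCi iv bolus of radiotracer. PET scan for 2 h from injection, with images summed. Time-activity curves were derived for choroid plexus, muscle and whole brain.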

[11] = system: Brain; test: Drug uptake in Sprague-Dawley rat brain at 500 uCi by PET imaging analysis; type: ADME, tissue-based; conditions: in vivo
[12] = Lipophilicity, log P of the compound at pH 7.4; type: physicochemical; conditions: buffer
[13] = system: Brain; test: Drug uptake in Sprague-Dawley rat brain at 500 uCi after 10 mins by PET imaging analysis; type: ADME, tissue-based; conditions: in vivo
[14] = Drug uptake in Sprague-Dawley rat amygdala at 500 uCi after 10 mins by PET imaging analysis; type: ADME, tissue-based; conditions: in vivo
[15] = system: Muscle tissue; test: Drug uptake in Sprague-Dawley rat muscle at 500 uCi by PET imaging analysis in presence of ornithine vasotocin; type: ADME, tissue-based; conditions: in vivo
In short: (§3)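 Estradiol benzoate-primed Sprague-Dawley rats (10–12 μg sc in sesame oil, daily for 3 days). The peptide OT antagonist ornithine vasotocin (5 mg/kg) was injected 10 min before the radiotracer to block peripheral receptors. 500 μCi of tracer was injected 30 s into a 45 min emission scan.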

[16] = Drug uptake in Sprague-Dawley rat pituitary gland at 500 uCi by PET imaging analysis in presence of ornithine vasotocin; type: ADME; conditions: in vivo; in short: as §3
[17] = Drug uptake in Sprague-Dawley rat pituitary gland at 500 uCi by PET imaging analysis; type: ADME, tissue-based; conditions: in vivo
[18] = system: Hypothalamus; test: Drug uptake in Sprague-Dawley rat hypothalamus at 500 uCi after 10 mins by PET imaging analysis; type: ADME, tissue-based; conditions: in vivo
[19] = Drug uptake in Sprague-Dawley rat dorsal caudate nucleus at 500 uCi after 10 mins by PET imaging analysis; type: ADME, tissue-based; conditions: in vivo
[20] = Drug uptake in cynomolgus monkey muscle at 8.3 mCi, iv after 2 hrs by PET imaging analysis; type: ADME, organism-based, Macaca fascicularis, Muscle tissue; conditions: in vivo; in short: as §2
[21] = system: Brain; test: Drug uptake in cynomolgus monkey brain at 8.3 mCi, iv after 2 hrs by PET imaging analysis; type: ADME, organism-based, Macaca fascicularis; conditions: in vivo; in short: as §2

Vasopressin V2 receptor (Rattus norvegicus, UniProt Q00788), sequence (Q00788 whole entry): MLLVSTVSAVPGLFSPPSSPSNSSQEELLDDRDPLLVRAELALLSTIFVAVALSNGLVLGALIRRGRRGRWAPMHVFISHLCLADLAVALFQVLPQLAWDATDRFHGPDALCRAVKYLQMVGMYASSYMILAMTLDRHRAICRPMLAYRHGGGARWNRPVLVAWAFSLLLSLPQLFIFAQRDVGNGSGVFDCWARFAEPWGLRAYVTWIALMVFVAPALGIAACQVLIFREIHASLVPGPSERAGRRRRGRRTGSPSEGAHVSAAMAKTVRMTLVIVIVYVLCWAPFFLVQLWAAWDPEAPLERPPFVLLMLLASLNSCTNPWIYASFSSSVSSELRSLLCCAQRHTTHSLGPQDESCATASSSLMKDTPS

- pIC50 [1]: 6.24
- pIC50 [2]: 6.43
- pIC50 [3]: 8.05
- bioavailability [4]: 17%
- bioavailability [5]: 17%
SMILES: Cc1ccccc1N1CCN(S(=O)(=O)C[C@]23CC[C@H](C[C@@H]2NC(=O)[C@@H](N)CCS(C)(=O)=O)C3(C)C)CC1

- pKi [6]: 6.74
- pIC50 [1]: 6.46
- pIC50 [2]: 6.49
- pIC50 [3]: 8.04
- pKi [7]: 5.89
- pKi [8]: 8.28
- pKi [9]: 6.21
SMILES: CN[C@@H](CCS(C)(=O)=O)C(=O)N[C@H]1C[C@H]2CC[C@]1(CS(=O)(=O)N1CCN(c3ccccc3C)CC1)C2(C)C

- Drug uptake [10]: Active
- Drug uptake [11]: Active
- logD [12]: 2.62
- Drug uptake [13]: Active
- Drug uptake [14]: Active
- Drug uptake [15]: Active
- Drug uptake [16]: Active
- Drug uptake [17]: Active
- Drug uptake [18]: Active
- Drug uptake [19]: Active
- Drug uptake [20]: Active
- Drug uptake [21]: Not Active
SMILES: Cc1ccccc1N1CCN(S(=O)(=O)C[C@]23CC[C@H](C[C@@H]2NC(=O)[C@H](CCS(C)(=O)=O)N[11CH3])C3(C)C)CC1
